Assay outcomes from PubChem BioAssay.
S1P3 agonist – activates the human S1P3 receptor. S1P3 NFAT-BLA reporter cells, agonism, FRET ratio; relative to 1 µM S1P, basal subtracted. actives 0.1% (n = 60,000). activation, % at 4.5 µM;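 active = activation above the screen-wide mean plus 3 SD, cut at about 4.5% in these data, passing the limit was not always enough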
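Material: Human S1P3 NFAT-BLA reporter CHO cells | Incubation: Overnight plating, 4 h compound 37 °C, 2 h substrate RT | Signal: FRET β-lactamase substrate fluorescence, excitation 405 nm, 460/535 nm emission ratio, background-subtracted | Compound: 4.5 µM final, single dose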
5HT1E ag – activates the human 5-HT1E serotonin receptor; CHO 5-HT1E Ga15 NFAT-bla reporter, FRET; 0% DMSO wells, 100% control agonist wells; P28566; activation, % at 6 µM; actives 0.69% (n = 65,000); AID 574;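 active = activation above a set limit, the screen-wide mean activation plus 3 SD, cut at about 8.5% in these data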
Target sequence (P28566 whole entry, looked up): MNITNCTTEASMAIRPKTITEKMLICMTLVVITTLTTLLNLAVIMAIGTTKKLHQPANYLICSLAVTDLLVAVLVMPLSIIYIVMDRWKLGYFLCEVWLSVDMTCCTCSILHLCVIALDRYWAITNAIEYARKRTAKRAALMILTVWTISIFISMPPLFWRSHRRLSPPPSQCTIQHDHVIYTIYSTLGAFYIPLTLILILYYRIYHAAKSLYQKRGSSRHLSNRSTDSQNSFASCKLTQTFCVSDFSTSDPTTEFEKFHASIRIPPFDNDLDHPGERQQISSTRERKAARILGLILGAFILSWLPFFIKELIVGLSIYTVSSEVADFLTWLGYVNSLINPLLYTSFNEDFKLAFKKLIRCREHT
S1P1 ag pot – activates or potentiates agonism at human S1P1 receptor; P21453; S1P1 CRE-bla cells, forskolin, beta-lactamase FRET, potentiator mode; S1P1 agonist co-added at EC20, 2 nM; 100% = saturating reference agonist, 0% = basal; activation, % at 9.5 µM; actives 0.57% (n = 56,000); AID 449;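 active = activation above a cutoff set at the mean activation of all tested compounds plus 3 SD, cut at about 54% in these data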;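 also: forskolin at 4 µM as EC80 and the EC20 agonist is SEW2871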
5HT1a antag – 5-HT1a (human) receptor antagonism; P08908; CHO 5-HT1a Ga15 NFAT-bla reporter, antagonist mode; inhibition, % at 10 µM; actives 0.68% (n = 62,000);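 active = inhibition above the mean of all tested compounds plus 3 SD, cut at about 43% in these data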;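 also: receptor stimulated by 5-CT agonist at 100 nM near EC80; beta-lactamase reporter measured by ratiometric fluorescence of a cleavable substrate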
HTR1E antagonist – 5-HT1E (human) receptor antagonism; P28566; CHO 5-HT1E Ga15 NFAT-bla reporter, FRET, antagonist; inhibition, % at 6 µM; actives 0.99% (n = 65,000);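 active = inhibition above a set limit, the mean inhibition across every tested compound plus 3 SD, cut at about 29% in these data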;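 also: signal is the 460 over 535 nm emission ratio of beta-lactamase substrate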
HTR1A agonist – activates the human 5-HT1a serotonin receptor; CHO 5-HT1a Ga15 NFAT-bla reporter, FRET ratio; 0% basal, 100% maximal reference agonist; AID 567; P08908; actives 0.56% (n = 65,000); activation, % at 10 µM;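 active = activation above the screen-wide mean activation plus 3 SD, cut at about 19% in these data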
Large screens that a line does not name were inactive. Shown are actives, neighbours in structure and some others; about 2.9% of the full set was active somewhere.

COc1cc(NCCCC(C)N)c2ncccc2c1 (configuration not stated)	none
CCOC(=O)C1CCCN(C(=O)Cn2nc(Cc3cccnc3)c3ccccc3c2=O)C1 (configuration not stated)	HTR1A agonist 38
CC(=O)N1CCN(c2nc3cc4c(cc3nc2NS(=O)(=O)c2ccccc2)OCCO4)CC1	none
CCn1c(SCC(=O)Nc2nc3ccc(C)cc3s2)nc2c(c1=O)SC(C)C2 (configuration not stated)	S1P1 ag pot 55
CC1(C)CC(=O)C(C=Nc2ccc3c(c2)OCO3)=C(O)C1	HTR1E antagonist 31
COCCCn1c(C)nc2c(c1=O)c1nc3ccccc3nc1n2CCc1ccccc1	none (no result: 5HT1a antag)
O=C1c2ccccc2C(Nc2ccc(S(=O)(=O)N3CCCCCC3)cc2)N1Cc1ccco1 (configuration not stated)	HTR1A agonist 43.8
COc1ccc(-c2nnc3n2N=C(c2cccc(Br)c2)CS3)cc1OC	none
Cc1ccc2cc(CCNC(=O)c3ccc(Br)o3)c(=O)[nH]c2c1	none
CCOC(=O)N1CCN(C(=O)CSc2nc3c(cnn3-c3ccc(Cl)cc3)c(=O)[nH]2)CC1	none
COC(=O)c1ccc2[nH]c(C)c(CN3CCCC3)c(=O)c2c1	none (no result: S1P3 agonist, S1P1 ag pot)
CCCCn1c2c(c(=O)n(C)c1=O)C(c1ccc(OC)cc1)N1CCCCCC1=N2 (configuration not stated)	none
CN(C)S(=O)(=O)c1ccc(NC(=O)c2cc3ccccc3o2)cc1	HTR1A agonist 20.7
Cn1nc(C(C)(C)C)cc1C(=O)NCc1ccc(N2CCCC2=O)cc1	S1P1 ag pot 56
Cc1ccc(-c2nnn(CC(=O)N(Cc3cccs3)C(C(=O)NC(C)(C)C)c3ccco3)n2)o1 (configuration not stated)	none
CCC(NC(=O)Nc1nnc(C(F)(F)F)s1)(C(F)(F)F)C(F)(F)F	S1P1 ag pot 112, HTR1E antagonist 66 (no result: 5HT1a antag)
CCOC(=O)C1CCCN(C(=O)c2cnn3c(C(F)F)cc(-c4ccc(C)cc4)nc23)C1 (configuration not stated)	5HT1a antag 47 (no result: S1P1 ag pot)
CC(=O)C1=C(O)C(=O)N(CCN2CCOCC2)C1c1ccccc1 (configuration not stated)	5HT1E ag 9.3
N#Cc1cc2c(nc1SCc1ccncc1)CCC2	none
Cc1ccccc1-n1c(SCc2ccccn2)nc2n[nH]c(C)c2c1=N	HTR1E antagonist 57
COc1ccc(OC)c(CN2CCN(c3ccccc3OC)CC2)c1	5HT1a antag 53
Nc1ccc(CN2CCN(c3ccc4ccccc4n3)CC2)cc1	5HT1E ag 14
OC(COc1c(F)cc(Br)cc1F)CN1CCN(c2ccc(F)cc2)CC1 (configuration not stated)	5HT1a antag 63
CCn1nnnc1NCc1cccn1C	none
CCOc1ccc(-c2nc(-c3ccccc3)no2)cc1OCC	S1P3 agonist 14.2, S1P1 ag pot 107.5
O=C(O)COc1ccc(-c2nnn(CC(=O)O)n2)cc1	none (no result: S1P1 ag pot)
C=C(C)CSc1nc2c(c(=O)[nH]c(=O)n2C)n1CCC(C)C	none
Cc1cccc(-n2ncc3c(NCc4ccccc4)ncnc32)c1	none
CC(C)Oc1cc(O)c2c(=O)c(-c3ccc(O)cc3)coc2c1	S1P1 ag pot 107
N#Cc1nc(COc2ccc(Cl)cc2Cl)oc1N1CCN(c2ccccc2)CC1	S1P1 ag pot 69, 5HT1a antag 57
N#Cc1nc(COc2ccc(Cl)cc2Cl)oc1N1CCOCC1	none
CCCCC(CC)Cn1c2nc3ccccc3nc2c2c(=N)oc(C)nc21 (configuration not stated)	none (no result: S1P3 agonist, S1P1 ag pot)
Cc1cccc(-c2nnc3n2N=C(c2ccccc2Br)CS3)c1	HTR1E antagonist 31
COc1ccc(C(=O)NCCc2c[nH]c3ccccc23)cc1S(=O)(=O)N1CCOCC1	none
O=C(NCCc1ccc(Cl)cc1)C1CCN(S(=O)(=O)N2CCC3(CC2)OCCO3)CC1	none
COc1ccc(N2CCN(CCNC(=O)CCCn3c(=O)[nH]c4cc(Cl)ccc4c3=O)CC2)cc1	none (no result: S1P3 agonist, S1P1 ag pot)
Cc1cc(N2CCN(c3nc4ccccc4s3)CC2)n2ncnc2n1	S1P1 ag pot 58
CCOc1ccccc1NC(=O)C1CCN(S(=O)(=O)c2cccc3cccnc23)CC1	none
Cn1c(N2CCN(C(=O)NCc3ccccc3)CC2)nc2ccccc21	none
